The values below come from PubChem BioAssay AID624466 (The Scripps Research Institute Molecular Screening Center, 2012).

Out of some 360,000 compounds screened, about 5,400 (1.5%) were called active.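 How the source made its calls: active means inhibition above a per-plate cutoff, the mean inhibition of test compounds on that plate plus 3 SD (cut at about 49% in these data); inactive means the rest.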 This excerpt belongs to a sample that is enriched for actives.

Sequence of Trace amine-associated receptor 1 (Homo sapiens) (Q96RJ0 whole entry, looked up, the tested form may be a part): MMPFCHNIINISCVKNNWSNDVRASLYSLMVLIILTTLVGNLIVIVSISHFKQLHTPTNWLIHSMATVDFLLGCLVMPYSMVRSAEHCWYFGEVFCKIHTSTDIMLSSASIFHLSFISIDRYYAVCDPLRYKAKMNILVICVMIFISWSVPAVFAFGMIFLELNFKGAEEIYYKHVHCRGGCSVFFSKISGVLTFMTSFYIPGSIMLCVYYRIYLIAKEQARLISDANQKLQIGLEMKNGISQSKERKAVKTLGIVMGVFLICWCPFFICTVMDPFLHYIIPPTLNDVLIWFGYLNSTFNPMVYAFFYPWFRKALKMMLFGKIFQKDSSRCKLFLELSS

The target of this experiment is Trace amine-associated receptor 1 (Homo sapiens) (UniProt Q96RJ0). As to the kind of experiment: human TAAR1 antagonists, primary screen, Fluo-8 calcium fluorescence, CHO RD-HGA16 cells (AID 624466).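 Further: 0% = DMSO plus EC80 beta-PEA response and 100% = DMSO alone without agonist.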 The following applies: CHO RD-HGA16 TAAR1, Fluo-8 calcium fluorescence, antagonist; at 3 µM; hits give high values. The method in brief:
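Test system: hTAAR1-expressing CHO RD-HGA16 cells, Gα16-coupled; Probe or stimulus: EC80 β-phenethylamine stimulus; Compound dosing: single nominal final test compound concentration of 3 µM; Timing: 140 s kinetic read after compound, 140 s after agonist; Signal: Fluo-8 calcium-sensitive fluorescence; Measure: % inhibition of agonist calcium response; Controls: DMSO and EC80 PEA controls.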
For orientation: inhibition means the relative decrease from the control value, in per cent. In the case of `COc1ccc(NS(=O)(=O)c2ccc(Oc3c(C#N)cccc3C#N)cc2)cc1`, the inhibition is 38.8% (inactive).

`Cc1ccc(C(=O)Nc2ccc(C)c(S(=O)(=O)N(C)C)c2)s1`: the inhibition is 11.3% (inactive).

On to `CCS(=O)(=O)Nc1ccc(C2=NN(C(C)=O)C(c3cccs3)C2)cc1` (stereo unspecified), for which the inhibition was 6.89% (inactive).

Regarding `CCOc1ccc(S(=O)(=O)NCCC(=O)NNC(=O)c2ccc(F)cc2)cc1`, the inhibition was -12% (inactive).

In the case of `OC(c1cc(Cl)cc(Cl)c1)c1ncc(-c2ccccc2C(F)(F)F)[nH]1` (stereo unspecified), the inhibition is 11.8% (inactive).

For the compound `Cc1noc(C)c1S(=O)(=O)N(CC(=O)Nc1ccc2c(c1)OCCO2)c1ccc(C(C)C)cc1`, the inhibition was 52.7% (active).

Regarding `C=CC[C@H](CC(=O)N(CCO)Cc1ccccc1)C(=O)N[C@@H](COC(=O)[C@@H](CC=C)Cc1ccc(F)cc1)Cc1ccccc1`, the inhibition is 61.4% (active).

`COc1cccc(CNC(=O)[C@H]2CCCN2C(=O)[C@H]2CCCN2C(=O)c2cc(F)cc(F)c2)c1`: the inhibition is 4.19% (inactive).

For the compound `Cc1ccc(SCc2c(C(=O)N/N=C/c3cccnc3)nnn2-c2nonc2N)cc1`, the inhibition is 63.7% (active).

`O=C(NCCCN1CCOCC1)c1cn(-c2ccccc2)nc1-c1ccc(F)cc1`: the inhibition is 3.41% (inactive).

Turning to `COc1ccc(NC(=O)CN(C)C(=O)c2ccc(COc3ccccc3)o2)cc1`, the inhibition is -57.5% (inactive).

On to `CC(=O)c1ccccc1OCc1ccc(C(=O)c2ccccc2)cc1`, for which the inhibition was 71.8% (active).

With `COc1cccc(-c2cnc3c(NC(C)=O)cc(-c4cccc(NC(C)=O)c4)cn23)c1`, the inhibition is 33.8% (inactive).

For `Cc1ccn2c(=O)c(C(=O)NCCC3=CCCCC3)c(O)nc2c1`, the inhibition is 64.5% (active).

Regarding `CC(C)c1ccc(C=NNc2ccc([N+](=O)[O-])cn2)cc1`, the inhibition was 17.1% (inactive).

For the compound `COC(=O)C(C)N(C#N)c1nc(C)nc(C)n1` (stereo unspecified), the inhibition is -2.26% (inactive).

On to `O=C(O)CC/C(=C\c1cc2c(cc1Br)OCO2)c1nc2ccccc2s1`, for which the inhibition is -13.4% (inactive).

As for `COC(=O)[C@@]12C[C@@H](CC(=O)NCCCCc3ccccc3)C(=O)N(Cc3ccccc3)C1=CCC(C)(C)C2`, the inhibition is 1.67% (inactive).

For `O=S(=O)(NCCc1ccccn1)c1cc(Cl)cc(Cl)c1O`, the inhibition was -19.9% (inactive).

In the case of `CS(=O)(=O)N1CCc2cc(C(=O)Nc3ccccc3)ccc21`, the inhibition was 9.11% (inactive).

`CC(C)(C)OC(=O)N1CCC(NC(=O)c2[nH]cnc2C(=O)N[C@@H](Cc2ccccc2)C(=O)OCc2ccccc2)CC1`: the inhibition was 35.6% (inactive).

For `CNC(=O)c1ccsc1NC(=O)c1ccc(S(=O)(=O)N2CCc3ccccc32)cc1`, the inhibition is 62.9% (active).

With `COc1cc(SC#N)ccc1N=Cc1c(C)[nH]n(-c2ccc(C)cc2)c1=O`, the inhibition was 87.5% (active).

Turning to `Fc1ccc(/C=N/Nc2nc(-c3cccnc3)nc3ccccc23)cc1`, the inhibition is 55.8% (active).

For `Fc1ccccc1/C=N/Nc1cc(N2CCCCC2)ncn1`, the inhibition was -0.85% (inactive).

With `O=C(c1ccc(Cl)c(S(=O)(=O)N2CCCCC2)c1)N1CCCCCC1`, the inhibition was -4.7% (inactive).

Consider `COc1ccccc1-c1cc(NC(C)=O)c2ncc(-c3ccc(F)cc3)n2c1`, for which the inhibition is 11% (inactive).

Regarding `Cc1cccc2[nH]c(CN(C)C(=O)C3CCC(=O)N(CCc4ccccc4)C3)nc12` (stereo unspecified), the inhibition is -20.8% (inactive).

`COc1ccc(-c2nc3ccccc3c(=O)n2CCc2ccc(O)cc2)cc1`: the inhibition is 58.4% (active).

`O=C(Oc1ccc(-c2nnco2)cc1)c1ccc(F)c(S(=O)(=O)N2CCOCC2)c1`: the inhibition is 84.1% (active).

For `COC(=O)Nc1ccc(S(=O)(=O)Nc2cc(OC)nc(OC)n2)cc1`, the inhibition is -1.45% (inactive).

Take `CCOc1ccc(C(=O)NC(=S)Nc2ccc(N3CCOCC3)c(Cl)c2)cc1[N+](=O)[O-]`: the inhibition was 51.3% (active).

`O=C(NN=Cc1ccco1)C(=O)Nc1ccc(Cl)c([N+](=O)[O-])c1`: the inhibition is 8.28% (inactive).

As for `Cc1cc(=O)[nH]c2nnnn12`, the inhibition is -7.21% (inactive).

For `Cc1ccnc(N2C(=O)c3ccccc3C2Nc2ccc3c(c2)OCCO3)c1` (stereo unspecified), the inhibition was -4.03% (inactive).

Turning to `COc1ccc(CNC(=O)CN(Cc2ccccc2Cl)C(=O)c2csnn2)cc1`, the inhibition is 10.7% (inactive).

`Cc1cccc(C)c1NC(=O)N1CC=C(n2c(=O)[nH]c3ccccc32)CC1`: the inhibition was 17.3% (inactive).

Regarding `Cc1ccc(S(=O)(=O)N(CC(=O)NCc2ccco2)c2ccccc2C)cc1`, the inhibition was 5.84% (inactive).

Take `CN[C@H]1C[C@H]2c3[nH]c4c(-c5ccccc5)cccc4c3CCN2C(=O)[C@H]1[C@H](C)O`: the inhibition was 15.3% (inactive).

For `COC(=O)C[C@H]1C=C[C@@H](NS(=O)(=O)c2ccc(C)cc2)[C@@H](CO)O1`, the inhibition was -21.2% (inactive).

On to `CC(C)(C)C(c1nc2ccccc2[nH]1)n1c(Cc2csc3ccccc23)nc2ccccc21` (stereo unspecified), for which the inhibition was 11.6% (inactive).

In the case of `COc1ccc(S(=O)(=O)N2CCC(C(=O)NCCC(=O)NCc3cccc(OC)c3)CC2)cc1`, the inhibition is -10.5% (inactive).

As to `COc1ccc2[nH]c(C(=O)Nc3ccccc3Cl)cc2c1`, the inhibition was -23.7% (inactive).

For `Cc1ccc(CN(CC(=O)NC2CCCCC2)C(=O)c2csnn2)cc1`, the inhibition was 10.9% (inactive).

In the case of `COc1cc(OC)nc(N/N=C(\c2ccccc2)c2ccncc2)n1`, the inhibition is 5.98% (inactive).

For `C=CCC[C@@H](Cc1ccc(F)cc1)C(=O)OC[C@H](Cc1c[nH]c2ccccc12)NC(=O)[C@@H](CC=C)CC(=O)N(CCO)Cc1ccccc1`, the inhibition is 38.4% (inactive).

Turning to `Cc1ccccc1S(=O)(=O)N1[C@@H](c2cccc(Cl)c2)C(C(=O)OC(C)(C)C)=CC[C@H]1c1ccc(Cl)cc1`, the inhibition is -16.6% (inactive).

As to `COc1ccc(Cl)cc1NC(=O)CN(C)C(=O)c1cn(-c2ccccc2)nc1-c1cccs1`, the inhibition was 12.7% (inactive).

Take `COC(=O)c1cc(S(=O)(=O)Nc2ccc(C)c(F)c2)c[nH]1`: the inhibition was 3.38% (inactive).

As for `O=C(O)c1ccc(-n2cccc2)cc1O`, the inhibition was 6.36% (inactive).

Consider `CCc1ccc2oc(-c3ccc(N)cc3)nc2c1`, for which the inhibition is 8.65% (inactive).

Regarding `COc1ccc(CCNC(=O)c2ccccc2-c2ccccc2C(=O)O)cc1OC`, the inhibition is -6.06% (inactive).

Regarding `COc1cc(C2CC(=O)Oc3cc(OC)c(OC)c(OC)c32)cc(OC)c1OC` (stereo unspecified), the inhibition was 3.9% (inactive).

Take `O=C1NC[C@H](Cc2ccc(O)cc2)N(C[C@H]2CCCN2C[C@H](Cc2ccccc2)N2C[C@H](Cc3ccccc3)N(CCc3ccccc3)C(=O)C2=O)C1=O`: the inhibition is -19.2% (inactive).

Regarding `C=CCC[C@H](Cc1ccc(F)cc1)C(=O)OC[C@H](C)NC(=O)[C@H](CC=C)CC(=O)N(CCO)Cc1ccccc1`, the inhibition is 55.4% (active).

With `COC(=O)C1=C(C)N(Cc2ccc(F)cc2)C(=S)NC1c1cccc(Cl)c1` (stereo unspecified), the inhibition was 64.3% (active).

Take `CCC(C(=O)NC(C)(C)C)n1c(-c2ccccc2)nc2ccccc21` (stereo unspecified): the inhibition is -9.33% (inactive).

For the compound `COC(=O)[C@]12CCCCC=C1N(Cc1cccc3ccccc13)C(=O)[C@H](CC(=O)N1CCOCC1)C2`, the inhibition is 34.8% (inactive).

As for `CC1(C(=O)Nc2cccnc2)Cc2c(-c3ccccc3)ccnc2O1` (stereo unspecified), the inhibition was -9.98% (inactive).

On to `O=C(C1=C[C@H](c2ccc(C(F)(F)F)cc2)C[C@H](OCc2ccc(CO)cc2)O1)N1CCN(Cc2ccccc2)CC1`, for which the inhibition was 7.66% (inactive).

Turning to `CC(=O)C1=C(C)N(Cc2ccccc2)C(=S)NC1c1cccc(Br)c1` (stereo unspecified), the inhibition is 25.4% (inactive).

Regarding `CCOC(=O)CCCNC(=O)COC(=O)c1cc(Br)c(Br)s1`, the inhibition is -4.99% (inactive).

On to `CCC1(C)COC(c2ccc(OC)c(OC)c2)OC1` (stereo unspecified), for which the inhibition was -18.6% (inactive).

As to `COc1ccc(C(=O)NC2CCCc3c2cnn3-c2cccc(C)c2C)c(OC)n1` (stereo unspecified), the inhibition was 62.1% (active).

`CCC(C(=O)NCc1ccccc1)n1c(Cc2cc(F)cc(F)c2)nc2ccccc21` (stereo unspecified): the inhibition was -4.56% (inactive).

Take `Cc1cc(Cl)ccc1OCCCC(=O)Nc1cccc(-n2cnnn2)c1`: the inhibition is 53% (active).

Consider `CCOc1ccc(N2CC(C(=O)N/N=C/c3sccc3C)CC2=O)cc1` (stereo unspecified), for which the inhibition was 105% (active).

With `CCCNC(=O)C[C@@H]1CC[C@@H]2[C@H](COC[C@H](O)CN2C(=O)c2cc(Cl)cc(Cl)c2)O1`, the inhibition is -27.3% (inactive).

On to `Nc1c(C(=O)Nc2ccc3c(c2)OCCO3)nnn1Cc1ccccc1`, for which the inhibition was 10.6% (inactive).

For `CCOc1cc(/C=N/NC(=O)c2cc(-c3ccccc3)nc3ccccc23)ccc1O`, the inhibition was 51.5% (active).

Regarding `CSc1ccc(S(=O)(=O)N2CCC(C(=O)NCc3ccncc3)CC2)cc1`, the inhibition was -9.01% (inactive).

Regarding `CC(=O)C[C@@H](O)CC(=O)[C@H]1OC(=O)CCCCCCc2ccccc21`, the inhibition is 6.02% (inactive).

On to `O=C(COC(=O)C1CCCCC1)Nc1ccc([N+](=O)[O-])cc1`, for which the inhibition was 35.5% (inactive).

As to `Cc1cc(S(=O)(=O)N2CCOCC2)ccc1OCC(=O)Nc1cccc(C(F)(F)F)c1`, the inhibition is 30.6% (inactive).

On to `Cc1ccc(F)c(S(=O)(=O)NC(=O)C2(C)CCN2C(=O)CCc2cccs2)c1` (stereo unspecified), for which the inhibition was -14.2% (inactive).

Regarding `CN1CCN(C(=O)C2=C[C@H](c3ccc4c(c3)OCO4)C[C@H](OCc3ccc(CO)cc3)O2)CC1`, the inhibition was 18.1% (inactive).

Turning to `CCCCn1c(SCc2ncc(-c3ccccc3)o2)nc2cc(S(N)(=O)=O)ccc21`, the inhibition was 63.4% (active).

Turning to `CCOC(=O)[C@]12CCCC=C1N(Cc1ccc3c(c1)OCO3)C(=O)[C@H](CC(=O)N1CCN(C(=O)c3ccco3)CC1)C2`, the inhibition was -4.35% (inactive).

As to `CC(C)CCNc1nc(N2CCCC2)c2c(c1C#N)CCN(C)C2`, the inhibition is -24.7% (inactive).

For the compound `COC(=O)c1ccc2c(c1)S(=O)(=O)NC2C` (stereo unspecified), the inhibition was 4.99% (inactive).

In the case of `C/C(=N\N1CCN(Cc2ccc(C)cc2)CC1)c1ccco1`, the inhibition was -4.82% (inactive).

Take `C/C(=N/O)c1ccc(N2C(=O)C3C4C=CC(C3C2=O)C2C3C(=O)N(c5ccc(/C(C)=N/O)cc5)C(=O)C3C42)cc1` (stereo unspecified): the inhibition is -2.86% (inactive).

In the case of `CC(=O)N1CCCc2cc(S(=O)(=O)N3CCCC(C(=O)N4CCN(c5cccc(Cl)c5)CC4)C3)ccc21` (stereo unspecified), the inhibition is 83.6% (active).

As for `CC(=O)Nc1ccc(OCCC[n+]2cccc(C(=O)[O-])c2)cc1`, the inhibition is 10.6% (inactive).

Take `Cc1cccc(C)c1NC(=O)C(c1cccc2ccccc12)n1c(=O)c(-c2ccco2)nc2ccccc21` (stereo unspecified): the inhibition is -9.07% (inactive).

Turning to `COc1ccc(-c2ccc(CN3C(CC(C)C)C(=O)N(Cc4cn(CC5CCCCC5)nn4)CCS3(=O)=O)cc2)cn1` (stereo unspecified), the inhibition is -9.27% (inactive).
